Key:
[1] = tested on: non-diabetic wounds in rats; settings: cited from earlier work
[2] = tested on: non-diabetic wounds in pigs; settings: cited from earlier work
[3] = tested on: non-diabetic wounds in humans; settings: cited from earlier work
[4] = biological target: ADAM17; settings: read-out: Ki ADAM17; competitive; cited from earlier work
[5] = tested on: wild-type mice; assay: Excisional wound-healing model in wild-type mice, topical treatment; format: in vivo, mouse
Procedure, shortened: (§1)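 Test compound dissolved in saline at 5.0 mg mL−1 as the dosing solution; saline vehicle; both filter-sterilised. Applied topically to excisional wounds in db/db or wild-type mice. Wound healing scored on days 1, 3, 7, 10 and 14, with n = 35, 28, 21, 14 and 7 mice on those days. Results given as mean ± SD, with treated versus vehicle compared statistically.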

[6] = tested on: apoptotic cells in wounds of diabetic mice; assay: TUNEL apoptosis detection in diabetic wound tissues; format: in vivo, mouse; settings: versus vehicle
[7] = tested on: db/db mice; assay: H&E staining of wounds, re-epithelialization, db/db mice; format: in vivo, mouse; settings: topical, day 14
Procedure, shortened: (§2)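 Wounds were treated topically with the test compound in saline, or with saline vehicle alone. Wounds were imaged at a common scale. Day-14 wound tissue was H&E stained, and the re-epithelialized region was traced on the sections.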

[8] = biological target: MMP-9 (Mus musculus, UniProt P41245); assay: In-situ zymography with DQ-gel in diabetic wound tissues; format: in vivo; settings: db/db mice, versus vehicle
Procedure, shortened: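 db/db wounds were treated topically with the test compound or vehicle. Wound sections were incubated with the fluorogenic MMP gelatin substrate DQ-gel to localise MMP activity in situ. Nuclei were counterstained with DAPI, and the green fluorescence was imaged merged with the DAPI signal.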

[9] = tested on: MMP-19; settings: at 30 μM; cited from earlier work
[10] = tested on: MMP-1; settings: at 250 μM; cited from earlier work
[11] = tested on: ADAM9; settings: at 20 μM; cited from earlier work
[12] = tested on: wild-type mice; assay: H&E staining of wounds, re-epithelialization, wild-type mice; format: in vivo, mouse; settings: topical, day 14
Procedure, shortened: as §2

[13] = tested on: ADAM10; settings: at 20 μM; cited from earlier work
[14] = tested on: MMP-7; settings: at 250 μM; cited from earlier work
[15] = tested on: db/db mice; assay: Excisional diabetic wound-healing model, topical treatment; format: in vivo, mouse
Procedure, shortened: as §1

MMP-9, sequence (P41245 108-730): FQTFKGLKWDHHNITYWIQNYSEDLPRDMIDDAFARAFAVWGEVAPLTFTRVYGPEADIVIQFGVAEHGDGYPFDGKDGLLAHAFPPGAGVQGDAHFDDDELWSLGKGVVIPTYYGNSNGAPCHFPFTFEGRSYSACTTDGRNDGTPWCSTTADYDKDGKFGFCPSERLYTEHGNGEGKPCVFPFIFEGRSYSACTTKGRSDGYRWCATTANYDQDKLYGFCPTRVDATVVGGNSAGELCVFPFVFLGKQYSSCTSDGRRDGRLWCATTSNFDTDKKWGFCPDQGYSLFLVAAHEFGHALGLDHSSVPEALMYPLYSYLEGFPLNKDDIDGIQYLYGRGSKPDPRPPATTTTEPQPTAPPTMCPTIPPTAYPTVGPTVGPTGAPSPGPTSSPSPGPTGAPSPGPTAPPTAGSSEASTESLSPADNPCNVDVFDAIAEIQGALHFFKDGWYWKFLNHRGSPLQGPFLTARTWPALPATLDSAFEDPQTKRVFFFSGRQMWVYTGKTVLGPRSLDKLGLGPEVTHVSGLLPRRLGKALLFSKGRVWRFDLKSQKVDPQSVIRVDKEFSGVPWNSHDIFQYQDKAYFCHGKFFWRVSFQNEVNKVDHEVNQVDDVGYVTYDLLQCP

SMILES: CNC(=O)[C@H](Cc1c[nH]c2ccccc12)NC(=O)[C@@H](CC(=O)NO)CC(C)C [ilomastat]
- epithelialization [1]: diminished epithelialization
- wound closure [1]: delayed wound closure
- epithelialization [2]: diminished epithelialization
- wound closure [2]: delayed wound closure
- epithelialization [3]: diminished epithelialization
- wound closure [3]: delayed wound closure

SMILES: Nc1ccc(Oc2ccc(S(=O)(=O)CC3CS3)cc2)cc1 (stereo not shown) [ND-322]
- Ki [4]: 15.7 ± 2 µM
- wound healing as a percentage of the initial wound area ([5]; day 7, mean ± SD): 62 ± 19%
- wound healing as a percentage of the initial wound area ([5]; day 10, mean ± SD): 82 ± 11%
- wound healing as a percentage of the initial wound area ([5]; day 14, mean ± SD): 96 ± 4%
- apoptosis in wound tissues (TUNEL) [6]: significantly decreased
- re-epithelialization (H&E staining) [7]: complete re-epithelialization
- gelatinase activity (due to MMP-9) in wound tissues [8]: significantly decreased
- inhibition of MMP-19 [9]: 9%
- inhibition of MMP-1 [10]: 10%
- inhibition of ADAM9 [11]: 30%
- re-epithelialization (H&E staining) [12]: complete re-epithelialization
- inhibition of ADAM10 [13]: 21%
- inhibition of MMP-7 [14]: 16%
- wound healing as a percentage of the initial wound area ([15]; day 10, mean ± SD): 70 ± 16%
- wound healing as a percentage of the initial wound area ([15]; day 14, mean ± SD): 92 ± 4%
- wound healing, difference versus vehicle-treated ([15]; days 1, 3 and 7, p > 0.2): not statistically significant

— PMC3947039 (ACS chemical biology, 2013)
